Experiment: Toxicity liver stage against HepG2, at 10uM
Assay type: cell-based
Parameters: test concentration 10 uM, cell line HepG2-A16-CD81EGFP
Conditions: human, HepG2-A16-CD81EGFP cells; read-out: INHIBITION
Procedure, shortened: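 Uninfected HepG2-A16-CD81EGFP cells, 3 × 10^3 per well, 1536-well, plated on prespotted compound at 10 μM final, parasite-free screening media added to match infected plates; puromycin 10 μM positive, DMSO 0.5% negative; run in parallel with 48 h PbLuc assay at 37 °C, 5% CO2; viability by CellTiter-Glo luminescence, normalized to controls.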

SMILES | cytotoxicity at 10 µM
Cc1cc(=O)n2nc(CNc3cc(Cl)ccc3C)nc2[nH]1 | -5.64%
COc1ccc(NC(=O)c2cnc(N3CCN(C)CC3)nc2C)cc1 | -3.45%
CN1CCC(N(C)C(=O)c2cnn(-c3cc(F)ccc3F)c2N)CC1 | -8.47%
CS(=O)(=O)N1C[C@@H](C(=O)Nc2cnccn2)C[C@H]2OCC[C@H]21 | 17.3%
CCN(CC)c1ccc2ccc(C(=O)O)cn12 | 1.42%
Cc1nnn2c1COC(CNCc1ccncc1)C2 (stereo not given) | 7.48%
CCNC(=O)Cc1n[nH]c(-c2cncc(Br)c2)n1 | 1.2%
Cn1nccc1C(=O)N1CCOC(Cc2cccnc2)C1 (stereo not given) | -7.95%
CC(=O)N1CCCC1c1nccnc1Nc1cccc(C)n1 (stereo not given) | 1.31%
CC(NC(=O)NCCn1ccnc1)c1nncn1C (stereo not given) | -8.92%
CSC(C)C(=O)NCCC(=O)N1CCN(c2ccccn2)CC1 (stereo not given) | 3.05%
Cc1cccc(C(=O)Nc2cccc3c2C(=O)NC3)n1 | 1.14%
Cc1ccc(C(=O)N2CCN(c3ccnc4ccsc34)CC2)o1 | 38.7%
NC(=O)NC(=O)CNC1(c2ccc(Cl)cc2)CCCC1 | 15.7%
COc1ccc(COCC(O)CN(C)c2ccc(C)cc2C)cc1 (stereo not given) | 1.6%
CCC(C)(NCc1ncc(C(C)C)o1)c1nccs1 (stereo not given) | 18.9%
CC(=O)N1CCC(NC(=O)NCCCc2cn[nH]c2C)CC1 | -4.2%
COCc1ccccc1NC(=O)[C@@H]1CCCN1C(=O)c1ccco1 | -6.34%
O=C1[C@H]2CN(Cc3ccoc3)C[C@@H]2CCN1Cc1cccnc1 | -71.5%
CCOCc1ncn2c1CN(C(=O)c1ccoc1)CC2 | -72.6%
O=C(c1cccs1)N1CCCn2cnc(COCC3CC3)c2C1 | -81.3%
Cn1cc(C2COC3(CCN(C(=O)Cn4cccn4)CC3)C2)cn1 (stereo not given) | 2.7%
Cc1cnc(N2CCCC(c3ccccc3)C2)nc1-c1ncnn1C (stereo not given) | -1.79%

SMILES | cytotoxicity at 10 µM
CC(C)(C)CCN1CCCC(Cn2cc(CCO)nn2)C1 (stereo not given) | -13.9%
Cc1nc[nH]c1CN1CCC(CNC(=O)c2cccc3cnccc23)C1 (stereo not given) | -10.1%
Cc1ccc(NC(=O)[C@H]2C[C@H](C(=O)O)CN(CC3CC3)C2)cn1 | 0.999%
CCNC(=O)[C@@H]1C[C@H](NC(=O)Cn2ccnc2)CN1Cc1ccsc1 | 5.89%
CN(Cc1ccncn1)C(=O)CCC(=O)NC1CCCC1 | -1.01%
Cc1ccc(-c2cccc(N3CCC(NC4CCOCC4)CC3)c2)cc1 | -12.3%
CSC(C)C(=O)N1CCC(Oc2cc(C)ccc2F)(C(=O)O)CC1 (stereo not given) | 2.88%
OC1(CNCCc2csc(-c3ncccn3)n2)CCNC1 (stereo not given) | -8.44%
CC(C)c1nccc(-c2nccn2CCS(C)(=O)=O)n1 | 4.68%
Cc1ccc(F)cc1-n1c(CCCN2CCOCC2)n[nH]c1=O | 7.32%
O=C(NC1CC1)c1cn(C2CCN(c3cc(C4CC4)ncn3)CC2)nn1 | 27.8%
Cc1ccc(CC(=O)N2CCCC(c3cc(C(N)=O)[nH]n3)C2)cn1 (stereo not given) | -14.2%
Cc1ncsc1CN1C[C@@H]2COC[C@]2(C(=O)NCC2CC2)C1 | 5.38%
Cc1ccc(C(=O)N2CCC3(CC2)CC(c2cnn(C)c2)CO3)cn1 (stereo not given) | -69.5%
Cc1ccc(N2CC3(COCCN(Cc4cccnc4)C3)OCC2=O)s1 (stereo not given) | 2.39%
Cc1ccoc1C(=O)N1Cc2c(Cn3ccnc3)nn(C)c2C1 | -68.5%
COCCN1CCO[C@@H]2CN(Cc3cc(OC)cc(OC)c3)C[C@@H]2C1 | 38.8%
CC1=N[C@@]2(CC[C@@H]3CN(CC(C)C)C[C@@H]32)C(=O)N1CC(C)C | -79.6%
c1cncc(COC[C@H]2CC[C@H]3[C@H](CCN3Cc3nccs3)O2)c1 | -69.6%
c1ccc(OCc2nnc3n2CCN(CC2CC2)C3)nc1 | -0.945%
Cc1nnn2c1COC(CNCc1ccccn1)C2 (stereo not given) | 0.903%
CCC(=O)N1Cc2nccn2CC(CN(C)Cc2cccnc2)C1 (stereo not given) | 3.55%
